Variants at the floor of the assay were thinned out.
B1: tRNA (parent)
chain: GUUCCGUUGGCGUAAUGGUAACGCGUCUCCCUCCUAAGGAGAAGACUGCGGGUUCGAGUCCCGUACGGAACG

Variants of: B1
Assay: yeast fitness relative to wild type (ratio to wild type); higher = fitter; tRNA-Arg(CCU), competitive growth, 37 C, YPD
In short: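 Changes in genotype frequencies gave Darwinian fitness relative to wild type. Frequencies were read by 100-nucleotide paired-end sequencing of gene amplicons before and after pooled Saccharomyces cerevisiae strains, carrying tRNA-Arg(CCU) gene variants at the native locus, were competed in YPD at 37°C for 24 hours in six replicates. A genotype was kept only with ≥ 100 starting reads, and estimates < 0.5 were set to 0.5.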
GUUCCGAUGCCGUAAUAGUAAUGCGUGUCCCUCCUAAGGAGAAGACUGCGGGUUCGAGUCCCGUACGGAACG [U7A G10C G17A C22U C27G] gave a yeast fitness of no more than 0.5. Work on GUUCCGAUGGCGUAAUGGUAACACGUCUCCCUCCUAAGGAGAAGACUGCGGGUUCGAGUACCGUACGGAACG [U7A G23A C60A] yielded a yeast fitness of no more than 0.5. For GUUCCGAUGGCGUAAUGGUAACACGUCUACCUCCUAAGGAGAAGACUGCGGGUUCGAGUCCCGUACGGAACG [U7A G23A C29A], the yeast fitness was 0.531. With GUUCCGAUGACGUAAUGGUAACGCGUCUCCCUACUCAGGAGAAGACUGCGGGUUCGAGUCCCGUACGGCACG [U7A G10A C33A A36C A69C] the yeast fitness was no more than 0.5. Variant GUUCCGAUGGCGUAAUGCUAACGCGUGUCCCUCCUAAAGAGAAGACUGCGGGUUCGAGUCCCGUACGGAACG [U7A G18C C27G G38A] has a yeast fitness of no more than 0.5. Variant GUUCCGAUGACGUAAUGGUCACGCGUCUACCUCCUAAGGAGAAGACUGCGGGUUCGAGUCUCGUAUGGAACG [U7A G10A A20C C29A C61U C66U] has a yeast fitness of no more than 0.5. With GUUCCGAUCGCGUAAUCGUAACGCGUCUCCCUCCUAAGGAGAAGACUGCAGGUUCGAGUCCCGUACGGAACG [U7A G9C G17C G50A] the yeast fitness was no more than 0.5. With GUUCCGAUGGCGUAAUGGUAACGCGUCUCCCUCCUAAAGAGAAGACUGCGGGUUCGAGUCCCGUACGGAACG [U7A G38A] the yeast fitness was 0.695. GUUCCGAUGGCGUAAUGGUAACCCGUCUCCCUCCUAAGGAGAAGACUGGGGGUUCGAGUCCCGUAAGGAACG [U7A G23C C49G C66A] gave a yeast fitness of no more than 0.5. Work on GUUCCGAUGGCAUAAUGGUAACGCGUCUCCCUCGUAAGGAGAAGACUGCGGGUUCGAGUCCUGUACGCAACG [U7A G12A C34G C62U G68C] yielded a yeast fitness of no more than 0.5. Work on GUUCCGAUGGCAUAAUGGUGACACGGCUCCCUCCUAAGGAGAAGACUGCGGGUUCGAGUCCCGUACGGAACG [U7A G12A A20G G23A U26G] yielded a yeast fitness of no more than 0.5. In the case of GUUCCGAUGACGUAAUGGUAACGCGUCUCCCUCCUAAGGGGAAGACUGCGGGUUCGAGUUCCGUACGGAACG [U7A G10A A40G C60U], the yeast fitness is reported as no more than 0.5. GUUCCGAUGACGUAUUGGUAACGCGUCUCCCUCCUAAGGAGAAGAAUGCGGGUUCGAGUCCCGUACGGAACG [U7A G10A A15U C46A] showed a yeast fitness of no more than 0.5. Work on GUUCCGAUGGCGUAAUCGUAACGGGUCUACCUCCUAAGGAGAAGACUGCGGGUUCGAGUCCCGUACGGAACG [U7A G17C C24G C29A] yielded a yeast fitness of no more than 0.5. In the case of GUUCCGAUGGCGUAAUGGUAACACGUCUCCCUCCUAAGGAGAUGACUGCGGGUUCGAGUCCCGUACGGAACG [U7A G23A A43U], the yeast fitness is reported as no more than 0.5. Work on GUUCCGAUGACGUAAUGGUAACGCGUCUCCCUACUCAGGAGAAGACUGCGGGUUCGAGUCUCGUAUGGAACG [U7A G10A C33A A36C C61U C66U] yielded a yeast fitness of no more than 0.5. In the case of GUUCCGAUGCCGUAAUGGUAACGCGCGUCCCACCUAAGGAGAAGACUGCGGGUUCGAGUCCCGUACGGAACG [U7A G10C U26C C27G U32A], the yeast fitness is reported as no more than 0.5. Work on GUUCCGAUGGCCUAAUGGUAACGCGUCUCCCUCUUAAGGAGAAGACUGCGGGUUCGAGUCCCGUACGGAACG [U7A G12C C34U] yielded a yeast fitness of no more than 0.5. With GUUCCGAUGACGUAAUGGUAACGCGUAUCGCUCCUAAGGACAAGACUGCGGGUUCGAGUCCCGUACGGAACG [U7A G10A C27A C30G G41C] the yeast fitness was no more than 0.5. GUUCCGAUGGCGUAAUCGUAACGGGUCUACCUCCUAAGGAGAAGACUCCGGGUUCGAGUCCCGUACGGAACG [U7A G17C C24G C29A G48C] gave a yeast fitness of no more than 0.5. Work on GUUCCGAUGGCGUAAUGGUAACCCGUCUCCGUUCUAAGGAGGAGACUGCGGCUUCGACUCCCGUACGGAACG [U7A G23C C31G C33U A42G G52C G58C] yielded a yeast fitness of no more than 0.5. Variant GUUCCGAUGGCGUAAUGAGAACGCGUCUCCCUCCUAAGGAGAAGACUGCGGGUUCGAGUCCAGUACGGAACG [U7A G18A U19G C62A] has a yeast fitness of 0.633. With GUUCCGAUGACGUAUUGGUAACGCGUCUCCCUCCUAAGGAGAGGACUGCAGGUUCGAGUCCCGUACGGAACG [U7A G10A A15U A43G G50A] the yeast fitness was 0.53. Work on GUUCCGAUGCCGUAAUGGUAACGCGUCUCCCUCCUAAGGGGAAGACUGCGGGAUCGAGUCCCAUACGGAACG [U7A G10C A40G U53A G63A] yielded a yeast fitness of no more than 0.5. GUUCCGAUGCCGUAAUGGUAACGCGUCUCCCUCCUAAGGAGAAGACUGCGGGUUCGUGUCCCGUACGGAACG [U7A G10C A57U] showed a yeast fitness of no more than 0.5. Variant GUUCCGAUGGCGUAAUGCUAACGCGUCUCCCUCCCAAGGAGAAGACUGCGGGUUCGAGUCCCGUACGGAUCG [U7A G18C U35C A70U] has a yeast fitness of no more than 0.5. In the case of GUUCCGAUGGCGUAAUGGUAACACGUCUCCCUCCUAAGGAGAAGACUGCGGGUUCGAGUCCCGUACGGAACG [U7A G23A], the yeast fitness is reported as 0.722. Work on GUUCCGAUGGCGUAAUGGUAACCCGUCUCCCUCCUAAGGAGAAGACUGCGGGUUCGAGUCCCGUACGGAACG [U7A G23C] yielded a yeast fitness of 0.519. In the case of GUUCCGAUGGCCUGAUGGUACCGUGUCUCCCUCCUAAAGAGAAGACUGCGGGUCCGAGUCCCGUAAGGAACG [U7A G12C A14G A21C C24U G38A U54C C66A], the yeast fitness is reported as no more than 0.5. Work on GUUCCGAUGGCGUAAUGGUAACCCGUCUCCCUCCUAAGGAGAAGACUGGGGGUUCGAGUCCCGUACGGAACG [U7A G23C C49G] yielded a yeast fitness of 0.566. In the case of GUUCCGAUCGCGUAAUCGUAACGCGUCUCCCUCCUAAGGAGAAGACUACGGGUUCGAGUUCCGUACGGAACG [U7A G9C G17C G48A C60U], the yeast fitness is reported as no more than 0.5. With GUUCCGAUCGCGUAAUCGUAACGCGUCUCCCUCCUAAGGAGAAGACUACGGGUUCGAGUCCAGUACGGAACG [U7A G9C G17C G48A C62A] the yeast fitness was no more than 0.5. With GUUCCGAUGACGUAAUGGUCACGCGUCUACCUCCUAAGGAGAAGACUGCGGGUAUGAGUCCCGUACGGAACG [U7A G10A A20C C29A U54A C55U] the yeast fitness was no more than 0.5. For GUUCCGAUGCCGUAAUGGUAACGCGUCUCGCUCUUAAGGAGAAGACUGCGGGUUCGAGUCCCGUACGGAACG [U7A G10C C30G C34U], the yeast fitness was no more than 0.5. For GUUCCGAUGGCGUAAUGCUAACGCGUAUCCGUCCUAAGGAGAGGACUGCGGGUUCGAGUCCCGUACGGAACG [U7A G18C C27A C31G A43G], the yeast fitness was no more than 0.5. With GUUCCGAUGACGUAAUGGUAACGCGUCUCCCUACUCAGGAGAAGACUGCGGGUUCGAGUCCCGUACGGAACG [U7A G10A C33A A36C] the yeast fitness was no more than 0.5. With GUUCCGAUGACGUAAUGGUAACGCGUCUCCCUACUCAGGAGAAGACUGCUGGUUCGAGUCCCGUACGGAACG [U7A G10A C33A A36C G50U] the yeast fitness was no more than 0.5.

— the RNAGym collection of RNA variant scans (doi:10.1126/science.aae0568)
